# Compound activity as filed in PubChem BioAssay.
# Many of the other results were omitted from the sample, so hits are more common in it than they were.
# Diaphorase act – compounds boosting diaphorase resazurin reduction – biochemical, uHTS, resorufin fluorescence, counter-screen for diaphorase-coupled primary assays, primary screen; Diaphorase/resazurin coupled assay, 16 min; stronger effect = higher value; 1 = vehicle wells, 0 = NADH-free wells; activation factor at 20 µM; hit rate 0.005% among 190,000; AID 1229, 2008;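 active = diaphorase activity raised at least twofold by the compound at 20 µM; inactive = activation factor below 2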
#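 System – purified diaphorase enzyme from Clostridium kluyveri · Input – enzyme 0.07 U/mL final · Also added – final NADH 0.114 mM, resazurin 0.1 mM · Measured by – fluorescence of resorufin, 544 nm excitation, 590 nm emission · Timing – 16 min enzyme reaction, ambient temperature · Measure – resorufin increase flagging diaphorase activators or reducers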
# L major viab – Leishmania major promastigote growth inhibition, primary screen; Leishmania major promastigotes, resazurin fluorescence viability; inhibition, % at 10 µM; hit rate 9% among 200,000; AID 1063, 2008;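 note: promastigotes grown with compound for 44 hours at 28 °C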
# G6PDH counter – L. mesenteroides G6PDH inhibitors, counter-screen for G6PDH-coupled screening assays, biochemical, Leuconostoc mesenteroides enzyme; glucose-6-phosphate dehydrogenase [Leuconostoc mesenteroides]; Purified L. mesenteroides G6PDH, diaphorase/resazurin coupled fluorescence, 45 min; inhibition, % at 5 µM; hit rate 0.12% among 200,000
# Redox H2O2 prof – compounds producing H2O2 with reducing agent – biochemical, NIH compound library profiling, artefact control for MLSCN library redox annotation, primary screen; DTT-dependent redox cycling H2O2, phenol red/HRP absorbance; 100% = 100 µM peroxide control, 0% = buffer; activation, % at 10 µM; hit rate 0.03% among 200,000;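 active = activation of at least 50% relative to the plate's high and low controls in the primary single-dose screen; inactive = activation below 50%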;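 note: compound incubated with DTT at 0.8 mM final as the reducing agent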
# Diaph inh CS – diaphorase inhibitors and chemical oxidizers, primary screen, counter-screen for diaphorase-coupled primary assays, biochemical, uHTS, resorufin fluorescence; diaphorase resazurin-to-resorufin fluorescence, NADH, 16 min; bacterial (C. kluyveri) enzyme, not human; inhibition, % at 20 µM; hit rate 0.69% among 190,000; AID 1217, 2008;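 active = primary screen inhibition at 20 µM above a set limit, cut at about 50% in these data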;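 note: plate controls were DMSO with full reaction for no effect and wells lacking NADH for full effect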
#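 Assay system: diaphorase enzyme from Clostridium kluyveri. Quantity: enzyme working solution with 0.14 U/mL diaphorase. Schedule: reaction incubation of 16 min at room temperature. Technique: resorufin fluorescence, excitation 544 nm, emission 590 nm. Controls: No-NADH positive control and DMSO neutral control.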
# PfG6PD inh – PfG6PD enzyme inhibitors, primary screen, biochemical, fluorescence intensity, uHTS. glucose-6-phosphate dehydrogenase-6-phosphogluconolactonase (Plasmodium falciparum 3D7). PfGluPho enzyme, NADPH resazurin-diaphorase fluorescence. AID 504690, 2011. inhibition, % at 20 µM. hit rate 0.78% among 350,000;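 active = inhibition reaching at least a set limit at 20 µM in the primary screen, cut at about 59% in these data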;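 note: 0% = DMSO wells with substrate and 100% = DMSO wells lacking glucose-6-phosphate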
# * = called active by the depositor; x = not tested or not shown. Cut-off read from the data, not from the text of the source, unless noted: active = inhibition above about 50%; inactive = the rest.
SMILES,Diaphorase act,L major viab,G6PDH counter,Redox H2O2 prof,Diaph inh CS,PfG6PD inh
CCOc1ccc(CCNC(=O)C(C)N2C(=O)CC(C)(C)Sc3ccccc32)cc1 (stereo not given),x,x,x,x,x,-16
COc1cc(C(=O)NC(C)CCn2cccn2)ccc1OC1CCN(C(C)=O)CC1 (stereo not given),x,x,x,x,x,1
COc1ccc(S(=O)(=O)N2CCC(N3CCN(c4ccccc4)CC3)CC2)cc1,1.1,-2,3,1,-10,x
Cc1ccc(S(=O)(=O)c2ccc(Cl)cc2)cc1S(=O)(=O)NC(C)C(=O)O (stereo not given),0.9,52*,2,0,9,-28
Cc1ccc(-c2cc3ncc(C#N)c(N)n3n2)cc1,1.1,10,2,0,-13,-2
Cc1cc2oc(=O)cc(CN3CCN(Cc4ccc5c(c4)OCO5)CC3)c2cc1C,0.8,94*,-1,0,19,1
Cn1nc(C(=O)NNC(=O)COc2ccccc2)c2ccccc2c1=O,0.8,55*,3,x,17,17
C=CCN(c1ccccc1OC)S(=O)(=O)c1cccc(C(=O)OCC(=O)c2c[nH]c3ccccc23)c1,0.9,97*,11,0,12,12
Cc1cnc(C(=O)Nc2ccc(C)c(S(=O)(=O)N(C)C)c2)cn1,1,-2,7,0,2,-8
Cc1ccc(NC(=O)C(C)OC(=O)CCN=C2NS(=O)(=O)c3ccccc32)cc1 (stereo not given),x,x,x,x,x,-1
N#C/C(=C\C1CC2C=CC1C2)c1nc2ccccc2[nH]1 (stereo not given),0.9,56*,13,0,13,-3
Cc1cc(C)cc(OCc2ccc(C(=O)NN)o2)c1,x,x,x,x,x,9
O=C(Cc1ccc(Cl)cc1Cl)Nc1ccc(OC(F)F)c(Cl)c1,1.1,53*,2,1,-7,14
CC[C@]12c3[nH]c4ccccc4c3CCN1C(=O)C(CC(=O)NCCCOC)C[C@@H]2C(=O)N1CCN(C(=O)c2ccco2)CC1 (stereo not given in full),x,x,x,x,x,2
Cc1ccc(C(=O)Nc2ncccc2C)o1,x,x,x,x,x,-8
Cc1cccc2sc(N(CCN(C)C)C(=O)C3CCN(S(=O)(=O)c4cccs4)CC3)nc12,x,x,x,x,x,14
Cc1cccc(NC(=S)NC(C)CCc2ccccc2)c1 (stereo not given),0.9,78*,-13,0,8,-6
CC(=O)c1ccc(OCCn2cnc3ccccc32)cc1,0.9,51*,10,-1,12,4
COc1ccc(NC(=O)c2cnc(C)cn2)c2ncccc12,0.9,86*,8,-1,11,x
CC1CCN(CCCCOc2ccc(Br)cc2)CC1,0.9,99*,6,0,11,-11
O=C(Nc1ccc(Cc2ccncc2)cc1)C1CCC(N2C(=O)C3C4C=CC(C5CC45)C3C2=O)CC1 (stereo not given),0.9,52*,6,0,9,-4
CCOC(=O)c1oc2c(CN3CCN(C)CC3)c(O)ccc2c(=O)c1-c1ccccc1OC,0.9,-6,-16,0,9,0
O=C(NC1CC1)c1ccc2c(c1)C1C3CCC(C3)C1C(c1ccccc1)N2 (stereo not given),0.8,36,6,0,17,6
COC(=O)[C@H](Cc1ccccc1)NS(=O)(=O)c1ccc(F)cc1Br,x,x,x,x,x,22
CCCCN1C=CC(=C2C(=O)c3ccccc3C2=O)C=C1,1,53*,4,0,4,24
Cc1ccccc1NC(=O)Cc1nc(-c2ccc3ccccc3c2)cs1,0.9,-3,-15,2,8,1
O=S(=O)(Cc1ccccc1)N1CCc2ccccc21,1,100*,-14,-1,4,x
